# High-throughput results as filed in PubChem BioAssay.
# This is a sample that favours compounds with a hit; in the whole collection about 3.5% have one here.
# MrgX1 allo act: positive allosteric modulators of MrgX1, primary screen, HEK293 cells, Fluo-4 calcium flux; Mas-related G-protein coupled receptor member X1 (Homo sapiens), Q96LB2; FDSS; stronger effect = higher value; B-score at 10 µM; 310,000 tested, 0.63% active;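 active means plate-corrected calcium response at least 3 library SD above typical, normal starting fluorescence, not activating the receptor alone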;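 further: compound read alongside a low EC10 to EC30 dose of BAM8-22 agonist; peak minus trough fluorescence over baseline measured at the second addition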
# Target sequence (Q96LB2 whole entry, looked up): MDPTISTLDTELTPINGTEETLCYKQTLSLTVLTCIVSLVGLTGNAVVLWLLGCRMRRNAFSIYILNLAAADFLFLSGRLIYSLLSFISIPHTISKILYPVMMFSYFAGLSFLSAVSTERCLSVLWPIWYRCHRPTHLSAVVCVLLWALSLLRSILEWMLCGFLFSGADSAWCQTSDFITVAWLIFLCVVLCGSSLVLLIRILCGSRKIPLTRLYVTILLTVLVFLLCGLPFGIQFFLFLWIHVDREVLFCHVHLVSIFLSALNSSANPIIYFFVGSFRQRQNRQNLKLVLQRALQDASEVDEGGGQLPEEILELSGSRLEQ
# RGS4 block: RGS4 inhibitors, primary screen, cell-based, HEK293 M3R inducible RGS4, calcium flux. AID 463165, 2010. 310,000 tested, 0.45% active. B-score at 10 µM. Fluo-4 calcium flux; stronger effect = higher value; triggered by carbachol at its EC20. Regulator of G-protein signaling 4 (Homo sapiens), P49798;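 active means B-score, a plate-corrected calcium signal, over three deviations above library mean, with baseline fluorescence within five deviations of library mean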;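 further: RGS4 expression induced by doxycycline in cells with stable M3 receptor; B-score is computed from the integrated fluorescence ratio over baseline after carbachol; higher B-score means a larger calcium signal and so more RGS4 inhibition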
# Target sequence (P49798 whole entry, looked up): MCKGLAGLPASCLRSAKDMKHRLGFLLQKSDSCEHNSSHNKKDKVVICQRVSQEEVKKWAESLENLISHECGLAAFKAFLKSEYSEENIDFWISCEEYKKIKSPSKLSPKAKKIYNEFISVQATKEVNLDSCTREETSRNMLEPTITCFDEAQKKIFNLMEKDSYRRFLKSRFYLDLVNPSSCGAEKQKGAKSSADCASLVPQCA
# MrgX1 agonist: agonists of human MrgX1 receptor, primary screen, HEK293 cells, Fluo-4 calcium flux; AID 588627, 2011; 310,000 tested, 0.44% active; B-score at 10 µM; Fluo-4 calcium fluorescence, agonist mode; stronger effect = higher value;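 active means calcium response B-score plate-corrected fluorescence ratio at least 3 library SD, with starting fluorescence B-score inside 5 SD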
#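 Test system: HEK293 cells stably expressing human MrgX1 receptor; amount: 15,000 cells per well; doses: compound delivered in addition one of three; times: overnight plating before 1 h dye loading; detection: Fluo-4 NW calcium-flux fluorescence, kinetic read; read-out basis: B-scored fluorescence response ratio; controls: positive and negative controls per plate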
# MrgX1 antagonist: antagonists of human MrgX1 receptor, primary screen, HEK293 cells, Fluo-4 calcium flux; Mas-related G-protein coupled receptor member X1 (Homo sapiens), Q96LB2; 310,000 tested, 1.3% active; BAM8-22 antagonism; stronger effect = lower value; B-score at 10 µM; AID 588676, 2011;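 active means calcium-response B-score plate-corrected more than 3 library SD below zero, starting fluorescence within 5 deviations, no agonist response on first addition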;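 further: peak minus trough fluorescence over baseline after final BAM8-22 challenge near maximal dose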
# RGS4 act: RGS4 potentiators or activators, primary screen, cell-based, HEK293 M3R inducible RGS4, calcium flux | carbachol calcium flux Fluo4; stronger effect = lower value | B-score at 10 µM | 310,000 tested, 0.92% active | AID 463111, 2010;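 active means B-score of the integrated calcium signal more than 4 SD below the library mean, with starting fluorescence not abnormally high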;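 further: negative B-score means reduced calcium response which marks RGS4 activation or potentiation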
#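 Material: M3R-expressing HEK293 line, RGS4 induced by doxycycline | Schedule: Overnight RGS4 induction, 30 min dye load 37 °C, 20 min compound RT | Measured by: Fluo4 fluorescence kinetic imaging of calcium | Read-out: Integrated calcium ratio converted to B score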
# RGS4 act valid: reduced carbachol calcium response, RGS4-induced M3R cells, confirmation, RGS4 activator project, cell-based, HEK293 M3R/RGS4 inducible, calcium flux, duplicate; carbachol calcium flux Fluo4; shares compounds with RGS4 act; 1,100 tested, 89% active; inhibition, % at 10 µM;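 active means inhibition above 3 SD of the buffer control wells, cut at about 41% in these data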;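 further: signal is the integrated peak-minus-minimum Fluo4 fluorescence over baseline ratio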
# RGS4 act ctr: activity in cells without induced RGS4 expression; shares compounds with RGS4 act; inhibition, % at 10 µM; HEK293 M3R non-induced RGS4, Fluo4 calcium flux; after carbachol challenge at its EC90; 1,100 tested, 82% active; AID 602283;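 active means inhibition exceeding 3 SD of buffer-only control wells, cut at about 26% in these data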;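 further: percent drop in integrated peak-minus-baseline over baseline Fluo4 ratio after carbachol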
# * = called active by the depositor; i = inactive; · = no result shown.
SMILES,MrgX1 allo act,RGS4 block,MrgX1 agonist,MrgX1 antagonist,RGS4 act,RGS4 act valid,RGS4 act ctr
CCOC(=O)c1c(-c2ccccc2)csc1NC(=O)CSc1nnc(C)s1,i,i,i,i,i,·,·
CN(Cc1ccc(F)cc1)C(=O)c1cccc(S(=O)(=O)N2CCN(c3ccc(F)cc3)CC2)c1,i,i,i,i,-7.62*,40.5*,83.8*
Cc1ccc(COc2ccc(CNCCCN3CCCCCC3=O)cc2)cc1,i,i,i,i,-12.2*,93.0*,65.3*
COc1cc(-c2cc(=O)c3c(O)c(OC)c(OC)cc3o2)cc(OC)c1O,i,i,i,i,-8.28*,0.0,0.0
Cc1cc(C)c(OCC(=O)Nc2cccc(NC(=O)c3ccco3)c2)c(Br)c1,i,i,i,i,-7.78*,90.5*,51.8*
COc1ccc(N2CC(C(=O)N3CCCC(C)C3)CC2=O)cc1 (stereo not drawn),i,i,i,i,i,·,·
COc1ccc(-c2cc(C(=O)N3CCN(c4cccc(C)c4C)CC3)c3ccccc3n2)cc1OC,i,i,i,i,-8.47*,51.5*,0.0
CCN(CC)c1ccc(/C=C(/C#N)C(=O)NC(C)C)o1,i,i,i,i,i,·,·
CCCCCCCn1ccc(=N)cc1,i,i,i,i,-9.2*,69.0*,29.8*
O=C(CS(=O)(=O)c1c[nH]c2ccccc12)Nc1ccc(F)cc1,i,i,i,i,i,·,·
CCOc1ccc(S(=O)(=O)N(CC(=O)NC2CCCCC2C)Cc2ccco2)cc1 (stereo not drawn),i,i,i,i,-8.22*,0.0,0.0
CCCCCNC(=O)C1CC=CCC1C(=O)O (stereo not drawn),i,i,i,i,i,·,·
O=C(CCN1CCOCC1)N1c2ccccc2Sc2ccc(Cl)cc21,i,i,i,i,-8.94*,92.0*,89.8*
CCN(CC)CCC(O)(c1ccccc1)C1CCCCC1 (stereo not drawn),i,i,i,i,-9.26*,92.0*,92.3*
CCS(=O)(=O)c1nc(S(=O)(=O)c2ccc(C)cc2)c(N2CCC(O)CC2)s1,i,i,i,i,i,·,·
CC(=O)Nc1cccc(C(=O)/C=C/c2ccc[nH]2)c1,i,i,i,i,i,·,·
O=C(CNc1cc(S(=O)(=O)N2CCOCC2)ccc1N1CCCC1)N1CCc2ccccc21,i,i,i,i,i,·,·
COc1cc(C(=O)Nc2ccc3c(c2)N(C(=O)CCN(C)C)c2ccccc2CC3)cc(OC)c1OC,i,i,i,i,-11.7*,91.5*,79.3*
COc1ccc(C(=O)C2CCCN(C3Cc4ccccc4C3)C2)cc1OC (stereo not drawn),i,i,i,i,-8.61*,86.0*,45.8*
CN1CCN(CC(O)(c2ccc(Cl)cc2)c2ccc(Cl)cc2)CC1,i,i,i,i,-10.2*,91.5*,65.3*
CN(C)C(=O)c1cn(-c2ccccc2)nc1-c1cc2ccccc2oc1=O,i,i,i,i,i,·,·
O=C(NC(=S)Nc1ccc(CN2CCOCC2)cc1)c1ccc(-c2cccc(Cl)c2)o1,i,i,i,i,-9.92*,93.5*,91.3*
O=C(NCCc1ccc(F)cc1)C(=O)NCC1CCCN1S(=O)(=O)c1ccccc1 (stereo not drawn),i,i,i,i,-9.26*,89.5*,68.3*
COc1ccc(N2C(=O)CSC23C(=O)N2CCCc4cccc3c42)cc1 (stereo not drawn),i,i,i,i,-8.35*,92.0*,89.3*
O=C(c1ccc2c(c1)OCO2)C1CCCN(Cc2c(F)ccc(F)c2F)C1 (stereo not drawn),i,i,i,i,-7.86*,92.5*,57.8*
SMILES,MrgX1 allo act,RGS4 block,MrgX1 agonist,MrgX1 antagonist,RGS4 act,RGS4 act valid,RGS4 act ctr
COC(=O)c1cc(=O)n(Cc2ccc(OC)c(OC)c2)c(=Nc2ccc(F)cc2)s1,i,i,i,i,i,·,·
C=CCn1c(SCC(=O)Nc2ccc(OC)cc2)nnc1-c1cnccn1,i,i,i,i,i,·,·
CC1CC(C)(C)N(C(=O)CSc2ccc(-c3ccc(F)cc3)nn2)c2ccccc21 (stereo not drawn),i,i,i,i,-12.8*,93.5*,72.3*
COc1ccc(-c2cc(=O)c3c(O)c(OC)c(O)cc3o2)cc1,i,i,i,i,i,·,·
CN(CC(=O)Nc1c(Cl)cccc1Cl)C(=O)CCNS(=O)(=O)c1ccccc1C(F)(F)F,i,i,i,i,i,·,·
O=C(c1cccs1)N1CCCC(c2nc3c(nnn3Cc3c(Cl)cccc3Cl)c(=O)[nH]2)C1 (stereo not drawn),i,i,i,i,-8.32*,52.0*,83.8*
CCN(CC)CCn1c(=N)n(CC(=O)c2ccc(Br)s2)c2ccccc21,i,i,i,i,-7.76*,58.5*,83.8*
CCC(=O)NC(c1cccc([N+](=O)[O-])c1)c1c(OC(C)=O)ccc2ccccc12 (stereo not drawn),i,i,i,i,i,·,·
CCn1c(SCC(=O)NC2CCCCC2)nnc1-c1ccco1,i,i,i,i,i,·,·
COc1ccc2c(c1)C=C(CN1CCC(CO)(CCc3ccccc3)CC1)CO2,i,i,i,i,-7.95*,80.5*,83.8*
Cn1ccnc1SCC(=O)c1cccc(C(F)(F)F)c1,i,i,i,i,i,·,·
CCN(CC)CC#CCC(O)(c1ccccc1)C1CCCCC1 (stereo not drawn),i,i,i,i,-10.5*,91.0*,90.3*
CN1/C(=C\C(=O)Nc2ccc(F)cc2)C(C)(C)c2ccccc21,i,i,i,i,-8.8*,50.5*,25.8*
COc1ccc(C2NC(=O)NC(C)=C2C(=O)OC2CCC(C)CC2)cc1 (stereo not drawn),i,i,i,i,i,·,·
CCN(CC)Cc1nc2c(c(=O)[nH]1)C1(CCCCC1)Cc1ccccc1-2,i,i,i,i,i,·,·
